Inhibition data for 13 compounds are collected here from ChEMBL document CHEMBL4145581, “Piperidine Alkaloids with Diverse Skeletons from Anacyclus pyrethrum” (J Nat Prod, 2018).

As usually defined, the inhibition is the relative decrease from the control value, in per cent. The low end stands for little suppression, the high end for strong suppression.

The experiment addresses T1, Menin (Homo sapiens) (UniProt O00255).
T1 sequence (whole entry): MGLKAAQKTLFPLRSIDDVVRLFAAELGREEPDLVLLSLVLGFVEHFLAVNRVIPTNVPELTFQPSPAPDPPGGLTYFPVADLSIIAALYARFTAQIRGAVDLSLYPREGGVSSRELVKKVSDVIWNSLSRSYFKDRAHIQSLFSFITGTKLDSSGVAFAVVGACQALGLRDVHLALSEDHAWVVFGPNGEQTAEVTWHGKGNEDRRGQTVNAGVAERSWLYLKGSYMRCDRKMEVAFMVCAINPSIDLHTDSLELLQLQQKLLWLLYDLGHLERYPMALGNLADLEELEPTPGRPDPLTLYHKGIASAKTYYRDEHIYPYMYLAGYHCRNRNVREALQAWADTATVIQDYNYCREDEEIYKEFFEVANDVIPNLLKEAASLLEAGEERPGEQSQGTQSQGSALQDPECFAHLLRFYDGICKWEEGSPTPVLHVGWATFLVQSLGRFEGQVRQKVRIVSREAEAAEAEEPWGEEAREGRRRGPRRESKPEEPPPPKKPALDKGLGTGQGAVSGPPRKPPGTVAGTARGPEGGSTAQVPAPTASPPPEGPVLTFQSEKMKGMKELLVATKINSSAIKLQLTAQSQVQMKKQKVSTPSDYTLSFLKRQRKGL
The experiment can be described thus: Inhibition of FITC-labelled MLL1 binding to menin (unknown origin) at 20 uM after 120 mins by fluorescence polarization method relative to control. The method in brief:
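Menin–MLL1 protein–protein interaction inhibition assay with fluorescence polarization read-out on a plate reader. MI-2-2 served as the positive control.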
A general note: Fluorescence polarisation rises when a labelled molecule tumbles more slowly, as on binding a larger partner.
`CC1=C2C(=O)C3=CC(C)(C)N=C4CC(C)(C)C[C@@]2(CC(C)(C)N1)[C@]34O` returned an inhibition below 50%. Compound `CC1(C)CC2=NC(C)(C)C3=NC(C)(C)CC3(O)C2=N1` (stereo not drawn) yielded an inhibition below 50%. As for `CC1=CC(=O)NC(C)(C)C1`, the figure is below 50%; as for `CC1(C)CC(C2OC2(C)C)=CC(=O)N1` (stereo not drawn), below 50%; as for `CC(=O)NC(C)(C)C1C=C2CC(C)(C)NC(C)=C2C(=O)C1C` (stereo not drawn), below 50%. As for `CC(=O)NC(C)(C)[C@H]1C(=O)C2=CC(C)(C)NC(C)=C2C(=O)[C@@H]1C`, the figure is below 50%; as for `CC1=C2C3=C(C)C(=O)C(C)(C)N=C3C[C@@]2(C)CC(C)(C)N1`, below 50%; as for `CC1=C2NC(C)(C)CC2=NC(C)(C)C1=O`, below 50%. To `CC(=O)NC(C)(C)CC1=C[C@@]2(C)C(=O)C(C)(C)NC(C)=C2C1=O` belongs below 50%; to `CC1(C)CC2=NC(C)(C)C(=O)C(C(C)(C)O)=C2N1`, below 50%; to `CC(=O)NC(C)(C)[C@H]1C(=O)C2=CC(C)(C)NC(C)=C2C(=O)[C@@H]1C=C(C)C`, below 50%.

`CC(=O)NC(C)(C)C[C@@]1(O)C(=O)C2=C(C)NC(C)(C)C(=O)C2(C)[C@H]1O` (stereo partly drawn) gave an inhibition below 50%. To `CC1=CC(C)(C)NC1=O` belongs below 50%.
